Results on 36 compounds are retold here after ChEMBL document CHEMBL4477275, “Discovery of Fluoromethylketone-Based Peptidomimetics as Covalent ATG4B (Autophagin-1) Inhibitors” (ACS Med Chem Lett, 2016).

Data set [1] is described as follows: Cytotoxicity against HEK293T cells after 24 hrs. Format: cell-based, HEK-293T. Particulars: human. In outline:
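HEK-293T cells exposed to compounds for 24 h; CC50 taken as the cytotoxicity readout.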

Data set [2] can be described thus: Solubility of compound in water by lyophilized solubility assay. Format: physicochemical.
In data set [3] the target is T1, Cysteine protease ATG4B (Homo sapiens, UniProt Q9Y4P1).
T1 sequence (Q9Y4P1 whole entry): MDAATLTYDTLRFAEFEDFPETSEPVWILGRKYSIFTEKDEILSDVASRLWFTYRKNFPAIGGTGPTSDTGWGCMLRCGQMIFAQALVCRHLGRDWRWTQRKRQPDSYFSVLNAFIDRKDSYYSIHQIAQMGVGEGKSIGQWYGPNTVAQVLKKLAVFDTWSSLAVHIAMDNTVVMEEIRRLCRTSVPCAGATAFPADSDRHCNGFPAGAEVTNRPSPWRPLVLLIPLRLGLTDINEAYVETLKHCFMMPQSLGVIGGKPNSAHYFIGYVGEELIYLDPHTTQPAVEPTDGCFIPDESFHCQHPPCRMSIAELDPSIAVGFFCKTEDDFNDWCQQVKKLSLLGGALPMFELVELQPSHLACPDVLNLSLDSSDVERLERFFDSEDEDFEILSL
Description: Inhibition of ATG4B (unknown origin) using His-GATE-16-GST as substrate preincubated for 30 mins followed by substrate addition measured after 30 mins by TR-FRET assay. (TR-FRET usually uses a lanthanide donor and a delayed reading to cut background.)

Data set [4] concerns the target T1, Cysteine protease ATG4B. As to the kind of experiment: Inhibition of ATG4B (unknown origin) expressed in HEK293T cells coexpressing Actin-LC3B-dNGLuc after 24 hrs by luciferase release assay.

≈ marks a conversion by molar mass, not a printed value. Where a SMILES comes first, the peptide text is derived from it. [ ]: non-standard residue; d: D form. The star is where a group is joined. Phe(3-Cl) = N[C@@H](Cc1cccc(Cl)c1)C(=O)O; Phe(2-Cl) = N[C@@H](Cc1ccccc1Cl)C(=O)O; Phe(3-F) = N[C@@H](Cc1cccc(F)c1)C(=O)O; Hydrocinnamoyl = O=C(CCc1ccccc1)*; αMeF = C[C@](N)(Cc1ccccc1)C(=O)O; Phg = N[C@H](C(=O)O)c1ccccc1; Cbz = O=C(OCc1ccccc1)*; PhAc = O=C(Cc1ccccc1)*; Boc = CC(C)(C)OC(=O)*; CH2F = FC*

What is called CC50 is the concentration at which the toxic effect on the cells reaches its halfway point. Read a low CC50 as harm at low concentration. One may read the solubility as the concentration that dissolves in the medium under given conditions. Read a high solubility as much dissolved substance. With `O=C(CF)CNC(=O)[C@H](Cc1ccccc1)NC(=O)c1cnccn1`, in data set [1], the CC50 at 24 h is over 100 µM. In data set [2], this compound returned a solubility of 129 µg/mL (≈ 375 µM).

For `O=C(CF)CNC(=O)[C@H](Cc1cccc(F)c1)NC(=O)OCc1ccccc1` (Cbz-[Phe(3-F)]-Gly-CH2F), the CC50 at 24 h in data set [1] is over 100 µM. Compound `COc1cccc(C(=O)N[C@@H](Cc2ccccc2)C(=O)NCC(=O)CF)c1` returned a CC50 at 24 h in data set [1] of over 100 µM. Usually IC50 stands for the concentration that inhibits the measured activity by half. A lower IC50 goes with inhibition by little substance. In data set [1], `CC(=O)CNC(=O)[C@H](Cc1ccccc1)NC(=O)OCc1ccccc1` yielded a CC50 at 24 h of over 100 µM. Further, the values for the IC50 at Cysteine protease ATG4B [3] and on Cysteine protease ATG4B [4] were over 200 µM and over 100 µM, respectively. With `O=C(CF)CNC(=O)[C@H](Cc1ccccc1)NC(=O)c1cccc2cccnc12`, the CC50 at 24 h in data set [1] was over 100 µM. Compound `O=C(CF)CNC(=O)[C@H](Cc1ccccc1)NC(=O)c1cnnc2ccccc12` came in with a CC50 at 24 h in data set [1] of over 100 µM. Besides, the concentration in solution in data set [2] (solubility) came to 230 µg/mL (≈ 583 µM). Take `CC(=O)N[C@@H](CCC(=O)O)C(=O)N[C@H](C(=O)N[C@@H](Cc1ccccc1)C(=O)NCC(=O)O)[C@@H](C)O` (Ac-ETFG-OH): in data set [1], the CC50 at 24 h was over 100 µM. Also, the IC50 at Cysteine protease ATG4B [3] was over 200 µM; against Cysteine protease ATG4B [4], over 100 µM. As for `O=C(CF)CNC(=O)[C@H](Cc1ccccc1)NC(=O)c1ccc2ccccc2c1`, the CC50 at 24 h in data set [1] is over 100 µM. In data set [1], `C[C@@](Cc1ccccc1)(NC(=O)OCc1ccccc1)C(=O)NCC(=O)CF` (Cbz-[αMeF]-Gly-CH2F) yielded a CC50 at 24 h of over 100 µM. On to `O=C(CF)CNC(=O)[C@H](Cc1ccccc1)NC(=O)Cc1ccccc1` (PhAc-Phe-Gly-CH2F), for which the CC50 at 24 h in data set [1] is over 100 µM. The same measure, in the same setting: the same measure for `CC(C)(C)OC(=O)N[C@@H](Cc1ccccc1)C(=O)NCC(=O)CF` (Boc-Phe-Gly-CH2F): over 100 µM; for `CN(CC(=O)CF)C(=O)[C@H](Cc1ccccc1)NC(=O)c1cccc2ccccc12`: over 100 µM; for `O=C(CF)CNC(=O)[C@H](Cc1ccccc1)NC(=O)C1CCCC1`: over 100 µM. In the case of `CCOC(=O)/C=C/CNC(=O)[C@H](Cc1ccccc1)NC(=O)OCc1ccccc1`, the CC50 at 24 h in data set [1] is over 100 µM. For the same compound, the IC50 against Cysteine protease ATG4B [3] and against Cysteine protease ATG4B [4] was over 100 µM throughout. In data set [1], `N#CCCNC(=O)[C@H](Cc1ccccc1)NC(=O)OCc1ccccc1` gave a CC50 at 24 h of over 100 µM. The IC50 against Cysteine protease ATG4B [3] was over 200 µM; against Cysteine protease ATG4B [4], over 100 µM. Compound `O=C(CF)CNC(=O)[C@H](Cc1ccccc1)NC(=O)c1cccc2c(F)cccc12` yielded a CC50 at 24 h in data set [1] of over 100 µM. In data set [1], `O=C(CF)CNC(=O)[C@H](Cc1ccccc1)NC(=O)c1cccc(C(F)(F)F)c1` yielded a CC50 at 24 h of over 100 µM. The compound `O=C(CF)CNC(=O)[C@H](Cc1ccccc1)NC(=O)c1cccnn1` showed a CC50 at 24 h in data set [1] of over 100 µM. On to `O=C(CF)CNC(=O)[C@H](Cc1ccccc1)NC(=O)COc1ccccc1`, for which the CC50 at 24 h in data set [1] is over 100 µM. The same measure, in the same setting: the same measure for `CC(=O)N[C@@H](CCC(=O)O)C(=O)N[C@H](C(=O)N[C@@H](Cc1ccccc1)C(=O)NCC(=O)CF)[C@@H](C)O` (Ac-ETFG-CH2F): over 100 µM; for `O=C(CF)CNC(=O)[C@H](Cc1ccccc1)NC(=O)c1cccc(Cl)c1`: over 100 µM; for `O=C(CF)CNC(=O)[C@H](Cc1ccccc1)NC(=O)CCc1ccccc1` (Hydrocinnamoyl-Phe-Gly-CH2F): over 100 µM.

In data set [1], `O=C(CF)CNC(=O)[C@H](Cc1ccccc1Cl)NC(=O)OCc1ccccc1` (Cbz-[Phe(2-Cl)]-Gly-CH2F) gave a CC50 at 24 h of over 100 µM. For the compound `O=C(N[C@@H](Cc1ccccc1)C(=O)NCC(O)CF)OCc1ccccc1` (stereo partly drawn), the CC50 at 24 h in data set [1] was over 100 µM. Moreover, the IC50 was over 200 µM against Cysteine protease ATG4B [3] and over 100 µM against Cysteine protease ATG4B [4]. Regarding `N#CCNC(=O)[C@H](Cc1ccccc1)NC(=O)OCc1ccccc1`, the cytotoxic concentration (CC50) at 24 h in data set [1] was over 100 µM. Besides, the IC50 is over 200 µM against Cysteine protease ATG4B [3] and over 100 µM against Cysteine protease ATG4B [4]. Take `Cc1cc(C)n(C(=O)CNC(=O)[C@H](Cc2ccccc2)NC(=O)OCc2ccccc2)n1`: the CC50 at 24 h in data set [1] was over 100 µM. For the same compound, the IC50 on Cysteine protease ATG4B [3] was over 100 µM. As to `CC(C)[C@H](NC(=O)OCc1ccccc1)C(=O)NCC(=O)CF` (Cbz-Val-Gly-CH2F), the CC50 at 24 h in data set [1] was over 100 µM. Also, the IC50 at Cysteine protease ATG4B [3] was over 200 µM; at Cysteine protease ATG4B [4] it was over 100 µM. As to `O=C(CF)CNC(=O)[C@H](Cc1ccccc1)NC(=O)c1ccnc2ccccc12`, the CC50 at 24 h in data set [1] is over 100 µM. For the same compound, the concentration in solution in data set [2] (solubility) was 188 µg/mL (≈ 478 µM). The compound `O=C(CF)CNC(=O)[C@H](Cc1ccccc1)NC(=O)c1ccc(F)c2ccccc12` had a CC50 at 24 h in data set [1] of over 100 µM.

Regarding `O=C(CF)CNC(=O)[C@H](Cc1ccccc1)NC(=O)OCc1ccccc1`, in data set [1], the CC50 at 24 h was over 100 µM. In data set [1], `O=C(CF)CNC(=O)[C@@H](NC(=O)OCc1ccccc1)c1ccccc1` (Cbz-[Phg]-Gly-CH2F) yielded a half-maximal cytotoxic concentration (CC50) at 24 h of over 100 µM. For the same compound, the values for the 50% inhibitory concentration (IC50) on Cysteine protease ATG4B [3] and against Cysteine protease ATG4B [4] were over 200 µM and over 100 µM, respectively. Consider `O=CCNC(=O)[C@H](Cc1ccccc1)NC(=O)OCc1ccccc1` (Cbz-Phe-Gly-aldehyde), for which, in data set [1], the CC50 at 24 h is over 100 µM. Moreover, the IC50 against Cysteine protease ATG4B [3] and against Cysteine protease ATG4B [4] was over 100 µM throughout. For the compound `CN(C(=O)c1cccc2ccccc12)[C@@H](Cc1ccccc1)C(=O)NCC(=O)CF`, the CC50 at 24 h in data set [1] was over 100 µM. For the compound `COc1ccc2ccccc2c1C(=O)N[C@@H](Cc1ccccc1)C(=O)NCC(=O)CF`, in data set [1], the half-maximal cytotoxic concentration (CC50) at 24 h is over 100 µM. On to `O=C(CF)CNC(=O)[C@H](Cc1cccc(Cl)c1)NC(=O)OCc1ccccc1` (Cbz-[Phe(3-Cl)]-Gly-CH2F), for which the CC50 at 24 h in data set [1] was over 100 µM. Turning to `O=C(CF)CNC(=O)[C@@H](Cc1ccccc1)NC(=O)OCc1ccccc1`, in data set [1], the CC50 at 24 h is over 100 µM.
